Laboratory results: ChEMBL document CHEMBL4368933, “Structure-activity relationship of leucyladenylate sulfamate analogues as leucyl-tRNA synthetase (LRS)-targeting inhibitors of Mammalian target of rapamycin complex 1 (mTORC1)” (Bioorg Med Chem, 2019)
Calls of active or inactive are those of the source. No cut-off for these calls is given here.

Legend:
mTORC2 (Homo sapiens) = mTORC2 (Homo sapiens) (UniProt P42345+Q6R327+Q9BVC4+Q9BPZ7); assay: Inhibition of mTORC2 signaling in human HEK293 cells assessed as reduction in leucine-induced AKT phosphorylation at 200 uM preincubated for 50 mins followed by leucine-stimulation and measured after 10 mins by Western blot analysis; assay type: cell-based
HCT-116 = assay: Antiproliferative activity against human HCT116 cells after 72 hrs by SRB assay; assay type: functional, cell-based; settings: HCT-116, 72 h
Outline: (§1)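 Colorimetric growth assay with IC50 values derived; etoposide as positive control. Cell lines: A549 (lung cancer), HCT116 (colon cancer), MDA-MB-231 (breast cancer), SK-Hep-1 (liver cancer), SNU638 (stomach cancer), MRC5 (normal lung […]).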

MRC5 = assay: Antiproliferative activity against human MRC5 cells after 72 hrs by SRB assay; assay type: cell-based; settings: MRC5, 72 h; outline: as §1
A549 = assay: Antiproliferative activity against human A549 cells after 72 hrs by SRB assay; assay type: functional, cell-based; settings: A549, 72 h; outline: as §1
SNU-638 = assay: Antiproliferative activity against human SNU638 cells after 72 hrs by SRB assay; assay type: functional, cell-based; settings: SNU-638, 72 h; outline: as §1
HEK293 = assay: Effect on leucine-induced AKT levels in human HEK293 cells at 200 uM preincubated for 50 mins followed by leucine-stimulation and measured after 10 mins by Western blot analysis; assay type: functional, cell-based
SK-HEP1 = assay: Antiproliferative activity against human SKHEP1 cells after 72 hrs by SRB assay; assay type: functional, cell-based; settings: SK-HEP1, 72 h; outline: as §1
MDA-MB-231 = assay: Antiproliferative activity against human MDA-MB-231 cells after 72 hrs by SRB assay; assay type: functional, cell-based; settings: MDA-MB-231, 72 h; outline: as §1
[1] = target: Leucine--tRNA ligase, cytoplasmic (Homo sapiens) (UniProt Q9P2J5); assay: Inhibition of Leucyl-tRNA synthetase-mediated mTORC1 signaling activation in human HEK293 cells assessed as reduction in leucine-induced S6K phosphorylation at 200 uM preincubated for 50 mins followed by leucine-stimulation and measured after 10 mins by Western blot analysis; assay type: cell-based
Outline: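 HEK293 cells pretreated with test agent at a fixed 200 µM, alongside rapamycin (100 nM) and leucinol (800 µM) as references. mTORC1 then activated by adding leucine for 10 min. S6K phosphorylation read by Western blot.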

[2] = target: Leucine--tRNA ligase, cytoplasmic (Homo sapiens) (UniProt Q9P2J5); assay: Inhibition of Leucyl-tRNA synthetase-mediated mTORC1 signaling activation in human HEK293 cells assessed as reduction in leucine-induced S6K phosphorylation preincubated for 50 mins followed by leucine-stimulation and measured after 10 mins by Western blot analysis; assay type: cell-based
Outline: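 HEK293 cells pretreated at 20, 50, 100 and 200 µM. Leucine then added for 10 min to activate mTORC1. Dose dependence of leucine-induced S6K phosphorylation assessed by Western blot.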

Leucine--tRNA ligase, cytoplasmic (Homo sapiens), sequence (Q9P2J5 whole entry, looked up): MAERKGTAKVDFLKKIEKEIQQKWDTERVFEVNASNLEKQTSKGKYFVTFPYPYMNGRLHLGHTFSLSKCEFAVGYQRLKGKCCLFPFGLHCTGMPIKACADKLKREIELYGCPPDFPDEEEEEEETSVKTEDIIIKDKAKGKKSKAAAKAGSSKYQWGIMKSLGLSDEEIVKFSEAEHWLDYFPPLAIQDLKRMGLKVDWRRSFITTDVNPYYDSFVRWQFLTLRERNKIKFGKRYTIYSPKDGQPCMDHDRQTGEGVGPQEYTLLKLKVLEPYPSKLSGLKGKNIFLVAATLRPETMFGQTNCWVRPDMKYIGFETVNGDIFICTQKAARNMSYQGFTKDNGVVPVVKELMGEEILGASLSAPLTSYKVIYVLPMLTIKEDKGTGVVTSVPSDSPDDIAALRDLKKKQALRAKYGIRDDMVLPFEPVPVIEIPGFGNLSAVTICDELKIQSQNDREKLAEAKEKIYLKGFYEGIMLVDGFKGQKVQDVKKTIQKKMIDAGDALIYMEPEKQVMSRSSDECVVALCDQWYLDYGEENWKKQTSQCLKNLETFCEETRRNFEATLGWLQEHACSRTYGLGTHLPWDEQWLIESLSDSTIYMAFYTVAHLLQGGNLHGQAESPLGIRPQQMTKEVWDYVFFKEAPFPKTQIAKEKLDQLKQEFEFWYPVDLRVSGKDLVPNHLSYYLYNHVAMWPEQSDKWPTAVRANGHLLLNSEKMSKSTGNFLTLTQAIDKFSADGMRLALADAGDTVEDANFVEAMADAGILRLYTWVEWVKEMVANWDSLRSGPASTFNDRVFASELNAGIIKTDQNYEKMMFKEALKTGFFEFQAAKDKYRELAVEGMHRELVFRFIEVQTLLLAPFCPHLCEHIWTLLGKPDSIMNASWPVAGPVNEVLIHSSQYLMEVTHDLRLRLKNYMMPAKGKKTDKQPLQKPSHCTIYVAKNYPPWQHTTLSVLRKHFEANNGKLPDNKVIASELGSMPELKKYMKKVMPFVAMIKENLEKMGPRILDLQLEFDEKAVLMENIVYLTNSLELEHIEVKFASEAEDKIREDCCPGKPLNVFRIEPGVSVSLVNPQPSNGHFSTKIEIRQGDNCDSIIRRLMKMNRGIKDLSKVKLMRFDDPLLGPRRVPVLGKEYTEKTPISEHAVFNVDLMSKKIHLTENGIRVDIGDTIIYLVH

| inhibition (mTORC2 (Homo sapiens)) | IC50 (HCT-116) [µM] | IC50 (A549) [µM] | IC50 (SNU-638) [µM] | IC50 (SK-HEP1) [µM] | IC50 (MDA-MB-231) [µM] | inhibition [1] | inhibition [2] | SMILES | IC50 (MRC5) [µM] | Activity (HEK293) |
| --- | --- | --- | --- | --- | --- | --- | --- | --- | --- | --- |
| inactive | 3.47 | 1 | 4.5 | 1.76 | 2.61 | Active | Dose-dependent effect | CC(C)C[C@H](O)C(=O)NS(=O)(=O)OC[C@H]1O[C@@H](n2cnc3c(N)ncnc32)[C@H](O)[C@@H]1O | 16.6 | inactive |
| inactive | 6.52 | 5.04 | 4.72 | 5.74 | 6.27 | Active | Dose-dependent effect | CC(C)[C@@H](O)[C@H](O)C(=O)NS(=O)(=O)OC[C@H]1O[C@@H](n2cnc3c(N)ncnc32)C[C@@H]1O | > 20 | inactive |
